Assay [1] has as its target T1, Type-1 angiotensin II receptor (Bos taurus) (UniProt P25104).
T1 sequence (whole entry): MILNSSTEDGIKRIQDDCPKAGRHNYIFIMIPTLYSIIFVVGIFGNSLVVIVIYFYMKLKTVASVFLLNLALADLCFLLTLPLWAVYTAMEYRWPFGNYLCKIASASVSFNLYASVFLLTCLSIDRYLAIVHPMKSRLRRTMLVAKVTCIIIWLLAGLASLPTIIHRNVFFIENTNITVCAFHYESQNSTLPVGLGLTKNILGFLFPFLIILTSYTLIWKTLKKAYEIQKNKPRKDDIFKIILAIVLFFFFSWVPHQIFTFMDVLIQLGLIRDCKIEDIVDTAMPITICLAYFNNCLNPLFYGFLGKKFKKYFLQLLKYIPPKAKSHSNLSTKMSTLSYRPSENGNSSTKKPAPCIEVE
Put plainly: Displacement of [3H]AT from angiotensin II receptor in bovine adrenocortical membranes. Type of assay: cell membranes. The method in brief: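 Bovine adrenal glands taken fresh at slaughter, kept in ice-cold saline and dissected; purified adrenal microsomal membranes (~50-100 μg protein) in 100 μL assay buffer with [Sar1,(3',5'-3H2-4'-NH2)Phe4]AT at 5 × 10^-9 M. Competitor 10^-9 to 10^-4 M. Triplicate, 20 °C, 15 min. Filtration on nitrocellulose, scintillation counting. Nonspecific binding with 10^-4 M unlabeled AT. Specific binding as B/BO. At least nine independent experiments; RA given relative to standard.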
Background: Loss of bound radioactivity is the signal in a displacement assay; it reports binding, not function.

Assay [2] concerns Rattus norvegicus. Put plainly: In vivo biological activity on the blood pressure of the anesthetized rat. Type of assay: functional.
The species named for assay [3] is Oryctolagus cuniculus. The assay is described as follows: In vitro biological activity on rabbit aorta strip. It counts as functional. Put shortly: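 Isolated rabbit aorta strips under 2 g tension, adjusted during a 60–90-min equilibration, with bath fluid changed every 10–15 min. Peptides added to the tissue bath, concentrations stated as final bath concentrations. Contractile responses recorded with force-displacement transducers.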

Square brackets hold non-standard residues; d marks the D form. Peptide text beside a SMILES is read from it. Sar = CNCC(=O)O

Turning to `CNCC(=O)N[C@@H](CCCN=C(N)N)C(=O)N[C@H](C(=O)N[C@@H](Cc1ccc(O)c([N+](=O)[O-])c1)C(=O)N[C@H](C(=O)N[C@@H](Cc1c[nH]cn1)C(=O)N1CCC[C@@H]1C(=O)N[C@@H](Cc1ccccc1)C(=O)O)C(C)C)C(C)C`, in assay [1], the Activity was 75%. For `CNCC(=O)N[C@@H](CCCN=C(N)N)C(=O)N[C@H](C(=O)N[C@@H](Cc1cc([N+](=O)[O-])c(O)c([N+](=O)[O-])c1)C(=O)N[C@H](C(=O)N[C@@H](Cc1c[nH]cn1)C(=O)N1CCC[C@H]1C(=O)N[C@@H](Cc1ccccc1)C(=O)O)C(C)C)C(C)C`, the Activity is 0.5% in assay [2] and 7.8% in assay [3].

As to `CNCC(=O)N[C@@H](CCCN=C(N)N)C(=O)N[C@H](C(=O)N[C@@H](Cc1ccc(O)c(N)c1)C(=O)N[C@H](C(=O)N[C@@H](Cc1c[nH]cn1)C(=O)N1CCC[C@H]1C(=O)N[C@@H](Cc1ccccc1)C(=O)O)C(C)C)C(C)C`, the figures for the Activity in assay [2] and in assay [3] were 184% and 120%, respectively. On to `CNCC(=O)N[C@@H](CCCN=C(N)N)C(=O)N[C@H](C(=O)N[C@@H](Cc1ccc(O)c(N=[N+]=[N-])c1)C(=O)N[C@H](C(=O)N[C@@H](Cc1c[nH]cn1)C(=O)N1CCC[C@H]1C(=O)N[C@@H](Cc1ccccc1)C(=O)O)C(C)C)C(C)C`, for which the Activity in assay [2] and in assay [3] was 63% throughout. Regarding `CNCC(=O)N[C@@H](CCCN=C(N)N)C(=O)N[C@H](C(=O)N[C@@H](Cc1ccc(N=[N+]=[N-])cc1)C(=O)N[C@H](C(=O)N[C@@H](Cc1c[nH]cn1)C(=O)N1CCC[C@@H]1C(=O)N[C@@H](Cc1ccccc1)C(=O)O)C(C)C)C(C)C`, the Activity in assay [1] was determined as 2.6%. In the case of `CNCC(=O)N[C@@H](CCCN=C(N)N)C(=O)N[C@H](C(=O)N[C@@H](Cc1cc(I)c(N)c(I)c1)C(=O)N[C@H](C(=O)N[C@@H](Cc1c[nH]cn1)C(=O)N1CCC[C@H]1C(=O)N[C@@H](Cc1ccccc1)C(=O)O)C(C)C)C(C)C`, the values for the Activity in assay [2] and in assay [3] were 5.3% and 2.7%, respectively. Taken in the same sequence, the figures for `CNCC(=O)N[C@@H](CCCN=C(N)N)C(=O)N[C@H](C(=O)N[C@@H](Cc1ccc(O)c(Cl)c1)C(=O)N[C@H](C(=O)N[C@@H](Cc1c[nH]cn1)C(=O)N1CCC[C@H]1C(=O)N[C@@H](Cc1ccccc1)C(=O)O)C(C)C)C(C)C` were 82% and 103%.

`CNCC(=O)N[C@@H](CCCN=C(N)N)C(=O)N[C@H](C(=O)N[C@@H](Cc1cc(I)c(N)c(I)c1)C(=O)N[C@H](C(=O)N[C@@H](Cc1c[nH]cn1)C(=O)N1CCC[C@@H]1C(=O)N[C@@H](Cc1ccccc1)C(=O)O)C(C)C)C(C)C` returned an Activity in assay [1] of 16%. For the molecule `CNCC(=O)N[C@@H](CCCN=C(N)N)C(=O)N[C@H](C(=O)N[C@@H](Cc1ccc(S)cc1)C(=O)N[C@H](C(=O)N[C@@H](Cc1c[nH]cn1)C(=O)N1CCC[C@H]1C(=O)N[C@@H](Cc1ccccc1)C(=O)O)C(C)C)C(C)C`, the Activity in assay [3] came out at 0.9%. `CNCC(=O)N[C@@H](CCCN=C(N)N)C(=O)N[C@H](C(=O)N[C@@H](Cc1ccc(N)cc1)C(=O)N[C@H](C(=O)N[C@@H](Cc1c[nH]cn1)C(=O)N1CCC[C@@H]1C(=O)N[C@@H](Cc1ccccc1)C(=O)O)C(C)C)C(C)C`: the Activity in assay [1] turned out to be 28%. For `CNCC(=O)N[C@@H](CCCN=C(N)N)C(=O)N[C@H](C(=O)N[C@@H](Cc1ccccc1)C(=O)N[C@H](C(=O)N[C@@H](Cc1c[nH]cn1)C(=O)N1CCC[C@@H]1C(=O)N[C@@H](Cc1ccccc1)C(=O)O)C(C)C)C(C)C`, the Activity in assay [1] is 18%. As to `CNCC(=O)N[C@@H](CCCN=C(N)N)C(=O)N[C@H](C(=O)N[C@@H](Cc1ccc([N+](=O)[O-])cc1)C(=O)N[C@H](C(=O)N[C@@H](Cc1c[nH]cn1)C(=O)N1CCC[C@H]1C(=O)N[C@@H](Cc1ccccc1)C(=O)O)C(C)C)C(C)C`, the Activity in assay [2] came to 0.2%; in assay [3], 0%.

As to `CNCC(=O)N[C@@H](CCCN=C(N)N)C(=O)N[C@H](C(=O)N[C@@H](Cc1ccc(S(=O)(=O)O)cc1)C(=O)N[C@H](C(=O)N[C@@H](Cc1c[nH]cn1)C(=O)N1CCC[C@H]1C(=O)N[C@@H](Cc1ccccc1)C(=O)O)C(C)C)C(C)C`, the Activity in assay [2] and in assay [3] was 0% throughout. Turning to `CNCC(=O)N[C@@H](CCCN=C(N)N)C(=O)N[C@H](C(=O)N[C@@H](Cc1ccc(O)c(Cl)c1)C(=O)N[C@H](C(=O)N[C@@H](Cc1c[nH]cn1)C(=O)N1CCC[C@@H]1C(=O)N[C@@H](Cc1ccccc1)C(=O)O)C(C)C)C(C)C`, in assay [1], the Activity came to 87%. Same read-out and setting: to `CNCC(=O)N[C@@H](CCCN=C(N)N)C(=O)N[C@H](C(=O)N[C@@H](Cc1ccc(O)c(N=[N+]=[N-])c1)C(=O)N[C@H](C(=O)N[C@@H](Cc1c[nH]cn1)C(=O)N1CCC[C@@H]1C(=O)N[C@@H](Cc1ccccc1)C(=O)O)C(C)C)C(C)C` belongs 61%. `CNCC(=O)N[C@@H](CCCN=C(N)N)C(=O)N[C@H](C(=O)N[C@@H](Cc1ccc(O)cc1)C(=O)N[C@H](C(=O)N[C@@H](Cc1c[nH]cn1)C(=O)N1CCC[C@H]1C(=O)N[C@@H](Cc1ccccc1)C(=O)O)C(C)C)C(C)C` (H-[Sar]RVYVHPF-OH): the Activity in assay [2] and in assay [3] was 100% throughout.

On to `CNCC(=O)N[C@@H](CCCN=C(N)N)C(=O)N[C@H](C(=O)N[C@@H](Cc1ccc(N=[N+]=[N-])cc1)C(=O)N[C@H](C(=O)N[C@@H](Cc1c[nH]cn1)C(=O)N1CCC[C@H]1C(=O)N[C@@H](Cc1ccccc1)C(=O)O)C(C)C)C(C)C`, for which the Activity in assay [3] was 0.3%. Consider `CNCC(=O)N[C@@H](CCCN=C(N)N)C(=O)N[C@H](C(=O)N[C@@H](Cc1ccc(S)cc1)C(=O)N[C@H](C(=O)N[C@@H](Cc1c[nH]cn1)C(=O)N1CCC[C@@H]1C(=O)N[C@@H](Cc1ccccc1)C(=O)O)C(C)C)C(C)C`, for which the Activity in assay [1] was 0.5%. The same measure, in the same setting: to `CNCC(=O)N[C@@H](CCCN=C(N)N)C(=O)N[C@H](C(=O)N[C@@H](Cc1ccc(O)c(N)c1)C(=O)N[C@H](C(=O)N[C@@H](Cc1c[nH]cn1)C(=O)N1CCC[C@@H]1C(=O)N[C@@H](Cc1ccccc1)C(=O)O)C(C)C)C(C)C` belongs 132%.

Take `CNCC(=O)N[C@@H](CCCN=C(N)N)C(=O)N[C@H](C(=O)N[C@@H](Cc1ccc(O)c([N+](=O)[O-])c1)C(=O)N[C@H](C(=O)N[C@@H](Cc1c[nH]cn1)C(=O)N1CCC[C@H]1C(=O)N[C@@H](Cc1ccccc1)C(=O)O)C(C)C)C(C)C`: the Activity worked out at 16% in assay [2] and 38% in assay [3].

For the molecule `CNCC(=O)N[C@@H](CCCN=C(N)N)C(=O)N[C@H](C(=O)N[C@@H](Cc1ccc([N+](=O)[O-])cc1)C(=O)N[C@H](C(=O)N[C@@H](Cc1c[nH]cn1)C(=O)N1CCC[C@@H]1C(=O)N[C@@H](Cc1ccccc1)C(=O)O)C(C)C)C(C)C`, in assay [1], the Activity worked out at 1.5%. Take `CNCC(=O)N[C@@H](CCCN=C(N)N)C(=O)N[C@H](C(=O)N[C@@H](Cc1ccc(S(N)(=O)=O)cc1)C(=O)N[C@H](C(=O)N[C@@H](Cc1c[nH]cn1)C(=O)N1CCC[C@H]1C(=O)N[C@@H](Cc1ccccc1)C(=O)O)C(C)C)C(C)C`: the figures for the Activity in assay [2] and in assay [3] were 0.9% and 3.2%, respectively. Turning to `CNCC(=O)N[C@@H](CCCN=C(N)N)C(=O)N[C@H](C(=O)N[C@@H](Cc1ccc(O)cc1)C(=O)N[C@H](C(=O)N[C@@H](Cc1c[nH]cn1)C(=O)N1CCC[C@@H]1C(=O)N[C@@H](Cc1ccccc1)C(=O)O)C(C)C)C(C)C` (H-[Sar]RVYVH[dP]F-OH), in assay [1], the Activity is 100%. On the same count and under the same terms, to `CNCC(=O)N[C@@H](CCCN=C(N)N)C(=O)N[C@H](C(=O)N[C@@H](Cc1cc([N+](=O)[O-])c(O)c([N+](=O)[O-])c1)C(=O)N[C@H](C(=O)N[C@@H](Cc1c[nH]cn1)C(=O)N1CCC[C@@H]1C(=O)N[C@@H](Cc1ccccc1)C(=O)O)C(C)C)C(C)C` belongs 1.5%. Take `CNCC(=O)N[C@@H](CCCN=C(N)N)C(=O)N[C@H](C(=O)N[C@@H](Cc1ccc(S(N)(=O)=O)cc1)C(=O)N[C@H](C(=O)N[C@@H](Cc1c[nH]cn1)C(=O)N1CCC[C@@H]1C(=O)N[C@@H](Cc1ccccc1)C(=O)O)C(C)C)C(C)C`: in assay [1], the Activity was found to be 3.8%. On the same count and under the same terms, to `CNCC(=O)N[C@@H](CCCN=C(N)N)C(=O)N[C@H](C(=O)N[C@@H](Cc1ccc(S(=O)(=O)O)cc1)C(=O)N[C@H](C(=O)N[C@@H](Cc1c[nH]cn1)C(=O)N1CCC[C@@H]1C(=O)N[C@@H](Cc1ccccc1)C(=O)O)C(C)C)C(C)C` belongs 0%; to `CNCC(=O)N[C@@H](CCCN=C(N)N)C(=O)N[C@H](C(=O)N[C@@H](Cc1cc(Cl)c(O)c(Cl)c1)C(=O)N[C@H](C(=O)N[C@@H](Cc1c[nH]cn1)C(=O)N1CCC[C@@H]1C(=O)N[C@@H](Cc1ccccc1)C(=O)O)C(C)C)C(C)C`, 28%. As to `CNCC(=O)N[C@@H](CCCN=C(N)N)C(=O)N[C@H](C(=O)N[C@@H](Cc1cc(Cl)c(O)c(Cl)c1)C(=O)N[C@H](C(=O)N[C@@H](Cc1c[nH]cn1)C(=O)N1CCC[C@H]1C(=O)N[C@@H](Cc1ccccc1)C(=O)O)C(C)C)C(C)C`, the Activity is recorded as 19% in assay [2] and 22% in assay [3]. On to `CNCC(=O)N[C@@H](CCCN=C(N)N)C(=O)N[C@H](C(=O)N[C@@H](Cc1ccc(N)cc1)C(=O)N[C@H](C(=O)N[C@@H](Cc1c[nH]cn1)C(=O)N1CCC[C@H]1C(=O)N[C@@H](Cc1ccccc1)C(=O)O)C(C)C)C(C)C`, for which the Activity in assay [2] is recorded as 14%; in assay [3] it was 15%.

The values above are taken from ChEMBL document CHEMBL1122757, “Angiotensin II: dependence of hormone affinity on the electronegativity of a single side chain” (1984).
